Test results taken from ChEMBL document CHEMBL2010644, “Evaluation and discovery of novel synthetic chalcone derivatives as anti-inflammatory agents” (J Med Chem, 2011).
Calls of active or inactive are those of the source. The rule behind the calls is not given here.

Legend:
[1] = system: RAW264.7; assay: Antiinflammatory activity in mouse RAW264.7 cells assessed as inhibition of LPS-induced IL6 production at 10 uM incubated for 2 hrs prior to LPS-challenge measured after 22 hrs by ELISA; format: functional, cell-based
Summary of the method: (§1)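 RAW264.7 cells grown in DMEM with 10% FBS at 37 °C, 5% CO2, plated at 1.2 × 10^6/plate overnight. Compound pretreatment 2 h (screen at 10 μM; dose-response at 2.5, 5.0, 10 μM), then LPS 0.5 μg/mL for 22 h. Medium TNF-α or IL-6 measured by ELISA, normalized to cell protein, expressed as % of LPS control; IC50 derived from dose series.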

[2] = system: RAW264.7; assay: Antiinflammatory activity in mouse RAW264.7 cells assessed as inhibition of LPS-induced TNFalpha production at 10 uM incubated for 2 hrs prior to LPS-challenge measured after 22 hrs by ELISA; format: functional, cell-based; summary of the method: as §1
[3] = system: Peritoneal macrophage cell; assay: Antiinflammatory activity in ICR mouse primary peritoneal macrophages assessed as downregulation of high glucose-induced IL1beta mRNA expression at 10 uM incubated for 2 hrs prior to high glucose-challenge measured after 3 hrs by RT-qPCR analysis; format: functional, cell-based
Summary of the method: (§2)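 Peritoneal macrophages (1 × 10^6) pretreated with compound (10 μM) or DMSO for 2 h, then high glucose (25 mM) for 3 h. Low-glucose reference cells kept in RPMI-1640 with 5.5 mM glucose. TNF-α, IL-1β, IL-6 and IL-12 mRNA measured by RT-qPCR on whole-cell RNA. Mean ± SEM, three independent experiments run in duplicate.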

[4] = system: Peritoneal macrophage cell; assay: Antiinflammatory activity in ICR mouse primary peritoneal macrophages assessed as downregulation of LPS-induced COX-2 mRNA expression at 10 uM incubated for 2 hrs prior to LPS-challenge measured after 6 hrs by RT-qPCR analysis; format: functional, cell-based
Summary of the method: (§3)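 Macrophages pretreated 2 h with compound at 10 μM or vehicle, then LPS 0.5 μg/mL for 6 h. mRNA of TNF-α, IL-6, COX-2, IL-1β and IL-12 quantified by RT-qPCR, normalized to β-actin mRNA and expressed as ratio to DMSO. Mean ± SD of four to seven independent experiments.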

[5] = system: Peritoneal macrophage cell; assay: Antiinflammatory activity in ICR mouse primary peritoneal macrophages assessed as downregulation of high glucose-induced TNFalpha mRNA expression at 10 uM incubated for 2 hrs prior to high glucose-challenge measured after 3 hrs by RT-qPCR analysis; format: functional, cell-based; summary of the method: as §2
[6] = system: Peritoneal macrophage cell; assay: Antiinflammatory activity in ICR mouse primary peritoneal macrophages assessed as downregulation of LPS-induced IL-6 mRNA expression at 10 uM incubated for 2 hrs prior to LPS-challenge measured after 6 hrs by RT-qPCR analysis; format: functional, cell-based; summary of the method: as §3
[7] = system: Peritoneal macrophage cell; assay: Antiinflammatory activity in ICR mouse primary peritoneal macrophages assessed as downregulation of LPS-induced IL-12 mRNA expression at 10 uM incubated for 2 hrs prior to LPS-challenge measured after 6 hrs by RT-qPCR analysis; format: functional, cell-based; summary of the method: as §3
[8] = molecular target: T1, MAP kinase p38 (Mus musculus) (UniProt P47811+O08911+Q9WUI1+Q9Z1B7); assay: Inhibition of LPS-induced p38 phosphorylation in ICR mouse primary peritoneal macrophages at 10 uM incubated for 2 hrs prior to LPS-challenge measured after 1 hr by Western blot analysis
Summary of the method: (§4)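 Cells pretreated 2 h with DMSO or compound (10 μM in the single-concentration set; 2.5, 5.0, 10, 20 μM in the dose series), then LPS 0.5 μg/mL for 1 h. p-ERK, ERK, p-p38 and p38 detected by Western blot with actin loading control; optical density ratio reported. Mean ± SE, three independent experiments.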

[9] = system: RAW264.7; assay: Antiinflammatory activity in mouse RAW264.7 cells assessed as inhibition of LPS-induced TNFalpha production incubated for 2 hrs prior to LPS-challenge measured after 22 hrs by ELISA; format: functional, cell-based; summary of the method: as §1
[10] = system: Peritoneal macrophage cell; assay: Antiinflammatory activity in ICR mouse primary peritoneal macrophages assessed as downregulation of high glucose-induced IL12 mRNA expression at 10 uM incubated for 2 hrs prior to high glucose-challenge measured after 3 hrs by RT-qPCR analysis; format: functional, cell-based; summary of the method: as §2
[11] = species on record: Mus musculus; assay: Inhibition of LPS-induced ERK phosphorylation in ICR mouse primary peritoneal macrophages at 10 uM incubated for 2 hrs prior to LPS-challenge measured after 1 hr by Western blot analysis; summary of the method: as §4
[12] = system: RAW264.7; assay: Antiinflammatory activity in mouse RAW264.7 cells assessed as inhibition of LPS-induced IL6 production incubated for 2 hrs prior to LPS-challenge measured after 22 hrs by ELISA; format: functional, cell-based; summary of the method: as §1
[13] = system: Peritoneal macrophage cell; assay: Antiinflammatory activity in ICR mouse primary peritoneal macrophages assessed as downregulation of LPS-induced TNF-alpha mRNA expression at 10 uM incubated for 2 hrs prior to LPS-challenge measured after 6 hrs by RT-qPCR analysis; format: functional, cell-based; summary of the method: as §3
[14] = system: Peritoneal macrophage cell; assay: Antiinflammatory activity in ICR mouse primary peritoneal macrophages assessed as downregulation of high glucose-induced IL6 mRNA expression at 10 uM incubated for 2 hrs prior to high glucose-challenge measured after 3 hrs by RT-qPCR analysis; format: functional, cell-based; summary of the method: as §2
[15] = system: Peritoneal macrophage cell; assay: Antiinflammatory activity in ICR mouse primary peritoneal macrophages assessed as downregulation of LPS-induced IL-1beta mRNA expression at 10 uM incubated for 2 hrs prior to LPS-challenge measured after 6 hrs by RT-qPCR analysis; format: functional, cell-based; summary of the method: as §3
[16] = system: Mus musculus; assay: Toxicity in C57BL/6 mouse assessed as weight loss at 15 mg/kg, iv up to 60 hrs; format: organism-based; parameters: dose 15 mg/kg, route intravenous; details: in vivo
Summary of the method: (§5)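 Male B6 mice (18−22 g) given compound at 15 mg/kg iv (2 mg/mL in macrogol 15 hydroxystearate 5−10% ± MCT 0.5−2%, 200 μL). LPS 20 mg/kg iv followed 15 min later. Vehicle controls received 10% solubilizer/2% MCT. Body weight recorded every 12 h for 7 days; n = 10 per group.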

[17] = system: Mus musculus; assay: Toxicity in C57BL/6 mouse assessed as weight loss at 15 mg/kg, iv after 60 hrs; format: organism-based; parameters: dose 15 mg/kg, route intravenous; details: in vivo; summary of the method: as §5
[18] = species on record: Mus musculus; assay: Inhibition of JNK-induced NfkappaB p65 subunit translocation from cytoplasm to nucleus in LPS-stimulated ICR mouse primary peritoneal macrophages at 10 uM incubated for 2 hrs prior to LPS-challenge measured after 1 hr by fluorescence microscopy
Summary of the method: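 Macrophages pretreated with DMSO or 10 μM compound for 2 h, stimulated with LPS 0.5 μg/mL for 1 h. Stained with anti-p65 and Cy3-conjugated secondary antibody, nuclei with DAPI. Imaged at 200× by fluorescence microscopy with red/blue overlay. Five independent experiments.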

[19] = system: Mus musculus; assay: Antiinflammatory activity against LPS-induced inflammation in C57BL/6 mouse assessed as survival at 15 mg/kg, iv administered 15 mins prior to LPS-challenge after 7 days relative to vehicle treated control; format: functional
Summary of the method: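 Male B6 mice, 18−22 g, acclimatized ≥7 days. Compound at 2 mg/mL in macrogol 15 hydroxystearate solubilizer (5−10% final) with or without MCT (0.5−2% final), 200 μL iv at 15 mg/kg, 15 min before iv LPS 20 mg/kg. Vehicle controls got 10% solubilizer/2% MCT. Survival and body weight recorded every 12 h for 7 days; n = 10 per group.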

[20] = species on record: Mus musculus; assay: Inhibition of LPS-induced ERK phosphorylation in ICR mouse primary peritoneal macrophages at 20 uM incubated for 2 hrs prior to LPS-challenge measured after 1 hr by Western blot analysis; summary of the method: as §4
[21] = molecular target: T1, MAP kinase p38 (Mus musculus); assay: Inhibition of LPS-induced p38 phosphorylation in ICR mouse primary peritoneal macrophages incubated for 2 hrs prior to LPS-challenge measured after 1 hr by Western blot analysis; summary of the method: as §4
[22] = species on record: Mus musculus; assay: Inhibition of JNK-induced IkappaBalpha degradation in LPS-stimulated ICR mouse primary peritoneal macrophages incubated for 2 hrs prior to LPS-challenge measured after 30 mins by Western blot analysis
Summary of the method: (§6)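 Peritoneal macrophages pretreated with DMSO or compound (2.5, 5, 10 or 20 μM) for 2 h, then LPS 0.5 μg/mL for 30 min. Western blot of 40 μg lysate on 10% SDS-PAGE for IκBα (actin loading control) and p-JNK (JNK control); optical density normalized as percent of control. Mean ± SEM, three independent experiments.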

[23] = species on record: Mus musculus; assay: Inhibition of LPS-induced JNK phosphorylation in ICR mouse primary peritoneal macrophages incubated for 2 hrs prior to LPS-challenge measured after 30 mins by Western blot analysis; summary of the method: as §6
[24] = molecular target: T1, MAP kinase p38 (Mus musculus); assay: Inhibition of LPS-induced p38 phosphorylation in ICR mouse primary peritoneal macrophages at 20 uM incubated for 2 hrs prior to LPS-challenge measured after 1 hr by Western blot analysis; summary of the method: as §4
[25] = system: RAW264.7; assay: Antiinflammatory activity in mouse RAW264.7 cells assessed as inhibition of LPS-induced TNFalpha production at 10 uM incubated for 2 hrs prior to LPS-challenge measured after 22 hrs by ELISA relative to control; format: functional; summary of the method: as §1
[26] = system: RAW264.7; assay: Antiinflammatory activity in mouse RAW264.7 cells assessed as inhibition of LPS-induced IL6 production at 10 uM incubated for 2 hrs prior to LPS-challenge measured after 22 hrs by ELISA relative to control; format: functional; summary of the method: as §1
[27] = species on record: Mus musculus; assay: Inhibition of LPS-induced ERK phosphorylation in ICR mouse primary peritoneal macrophages incubated for 2 hrs prior to LPS-challenge measured after 1 hr by Western blot analysis; summary of the method: as §4

Compound | inhibition [1] | inhibition [2] | Activity [3] | Activity [4] | Activity [5] | Activity [6] | Activity [7] | inhibition [8] | inhibition [9] | Activity [10] | inhibition [11] | IC50 [12] [µM] | inhibition [12] | Activity [13] | Activity [14] | Activity [15] | IC50 [9] [µM] | further results
COc1ccc(C(=O)/C=C/c2cccc(OC)c2OC)cc1 | Active | Active |  |  |  |  |  |  |  |  |  |  |  |  |  |  |  | 
COc1ccc(C(=O)/C=C/c2ccc(O)c(OC)c2)cc1 | Active | Active | Active | Active | Active | Active | Active | Active | Dose-dependent effect | Active | Active | > 10 | Dose-dependent effect | Active | Active | Active |  | 
COc1ccc(C(=O)/C=C/c2c(F)cccc2F)cc1 |  |  | Active | inactive | Active | Active | Active | Active | Dose-dependent effect | Active | Active | 5.55 | Dose-dependent effect | Active | Active | Active | 8.42 | Activity [16]: Toxic; Activity [17]: Non-toxic; inhibition [18]: Active; Activity [19]: 80%; inhibition [20]: Active; inhibition [21]: Dose-dependent effect; inhibition [22]: Dose-dependent effect; inhibition [23]: Dose-dependent effect; inhibition [24]: Active
COc1ccc(C(=O)/C=C/c2ccccc2Cl)cc1OC | Active | Active |  |  |  |  |  |  |  |  |  |  |  |  |  |  |  | 
COc1ccc(/C=C/C(=O)c2cc(OC)c(OC)c(OC)c2)c(OC)c1 | Active | Active |  |  |  |  |  |  |  |  |  |  |  |  |  |  |  | 
COc1cc(/C=C/C(=O)CC(=O)/C=C/c2ccc(O)c(OC)c2)ccc1O | Active | Active |  |  |  |  |  |  |  |  |  |  |  |  |  |  |  | 
COc1cc(C(=O)/C=C/c2ccc(N(C)C)cc2)cc(OC)c1OC | Active | Active | Active | inactive | Active | Active | Active | Active | Dose-dependent effect | Active | Active | 6.88 | Dose-dependent effect | Active | inactive | inactive | 2.9 | inhibition at 10 µM [25]: 61.2%; inhibition at 10 µM [26]: 73.4%
COc1ccc(/C=C/C(=O)c2ccc(OC)c(OC)c2)c(OC)c1 | Active | Active | inactive | Active | Active | Active | Active | Active | Dose-dependent effect | Active | Active | 5.35 | Dose-dependent effect | Active | Active | Active | 2.76 | 
COc1ccc(C(=O)/C=C/c2ccccc2Cl)cc1 |  |  | Active | Active | Active | Active | Active | Active | Dose-dependent effect | Active | Active | 8.22 | Dose-dependent effect | Active | Active | Active | 7.32 | Activity [16]: Toxic; Activity [17]: Non-toxic; inhibition [18]: Active; Activity [19]: 70%; inhibition [27]: Dose-dependent effect; inhibition [20]: Active; inhibition [21]: Dose-dependent effect; inhibition [22]: Dose-dependent effect; inhibition [23]: Dose-dependent effect; inhibition [24]: Active
